Assay outcomes (PubChem BioAssay)
CASP6 VEID inh: caspase-6 (human) enzyme inhibition; purified caspase-6, Z-VEID-R110 cleavage fluorescence; P55212; 350,000 compounds, 0.53% hits; AID 686996; inhibition, % at 12.5 µM;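 active = mean inhibition across replicates at least about 35%, with every replicate also reaching that limit, limit read from the data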
ARNT-TACC3 inh: disruptors of human ARNT/TACC3 interaction | 390,000 compounds, 0.66% hits | AID 623870 | inhibition, % at 9.99 µM | AlphaScreen His-ARNT PAS-B/GST-TACC3 binding, luminescence; TACC3 fragment carries E629A point mutation;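 active = mean inhibition of replicates at least 50% and at least half of replicates each reaching 50%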
S100A4 inh HTS: inhibitors of human S100A4 binding to myosin IIA peptide; inhibition, % at 10.7 µM; P26447; AID 652163; S100A4/TAMRA-MyoIIA peptide fluorescence polarization; 360,000 compounds, 0.14% hits;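 active = mean inhibition of at least 70% across replicates, with every replicate also reaching that level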
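Test system: S100A4 monomer protein. Medium: HEPES buffer with Ca2+, pH 7.2. Reagent: fluorescent myosin IIA peptide, 5 nM. Compound dosing: single-point compound testing. Timing: 5 min between mix addition and reading. Benchmarks: DMSO neutral and TFP positive wells.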
rRNA inh HTS: inhibits bacterial ribosomal RNA function over humanized ribosomes | E. coli WT GFP vs humanized-ribosome RFP mutants, fluorescence, 24 h; stronger effect = lower value; DMSO median 0, no signal -100 | GFP signal change (wild-type ribosome), % (test concentration not listed) | 350,000 compounds, 1.6% hits;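 active = significant combined selectivity score with lowered wild-type GFP, culture density cut under 30%, mutant RFP and density less affected; inactive = any of these conditions unmet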
ERAP1 inh: blocks human ERAP1 aminopeptidase activity; Q9NZ08; recombinant ERAP1, Leu-AMC fluorescence, 60 min; inhibition, % at 10.7 µM; 340,000 compounds, 0.15% hits; AID 652197;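 active = mean replicate inhibition of at least 30%, or all replicates individually reaching that 30% level; inactive = mean below 30% and not every replicate reaching it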
Target sequence (Q9NZ08 whole entry, looked up): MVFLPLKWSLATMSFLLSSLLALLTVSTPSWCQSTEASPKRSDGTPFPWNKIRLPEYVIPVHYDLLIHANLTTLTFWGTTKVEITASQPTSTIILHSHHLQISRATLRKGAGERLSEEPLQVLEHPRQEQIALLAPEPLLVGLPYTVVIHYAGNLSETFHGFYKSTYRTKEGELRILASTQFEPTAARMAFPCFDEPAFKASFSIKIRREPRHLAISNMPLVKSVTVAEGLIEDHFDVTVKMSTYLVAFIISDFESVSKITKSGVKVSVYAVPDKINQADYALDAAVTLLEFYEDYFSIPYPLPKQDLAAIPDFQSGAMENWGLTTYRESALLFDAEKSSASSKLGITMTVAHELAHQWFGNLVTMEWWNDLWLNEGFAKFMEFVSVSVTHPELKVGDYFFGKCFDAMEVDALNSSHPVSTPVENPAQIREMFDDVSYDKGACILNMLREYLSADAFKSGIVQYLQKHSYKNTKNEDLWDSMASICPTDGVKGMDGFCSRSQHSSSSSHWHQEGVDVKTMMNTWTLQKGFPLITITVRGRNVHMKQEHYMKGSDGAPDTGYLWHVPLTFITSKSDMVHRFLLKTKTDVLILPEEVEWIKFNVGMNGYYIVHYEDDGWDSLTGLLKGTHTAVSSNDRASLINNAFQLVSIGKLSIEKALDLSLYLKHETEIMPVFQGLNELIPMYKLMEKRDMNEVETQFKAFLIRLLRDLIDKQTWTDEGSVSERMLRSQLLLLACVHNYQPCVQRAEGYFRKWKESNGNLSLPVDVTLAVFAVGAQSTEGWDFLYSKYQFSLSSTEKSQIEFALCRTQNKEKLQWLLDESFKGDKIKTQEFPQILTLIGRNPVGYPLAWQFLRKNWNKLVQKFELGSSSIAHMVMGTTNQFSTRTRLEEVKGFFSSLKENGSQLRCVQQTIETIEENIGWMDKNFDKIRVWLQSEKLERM
PGC1a acetyl inh: PGC1a acetylation modulation, inhibitor mode | U2OS PGC1a acetylation, AlphaScreen anti-acetyl-lysine; with virally co-expressed GCN5 acetyltransferase | inhibition, % at 15.6 µM | 350,000 compounds, 0.17% hits | AID 651687;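 active = every replicate shows inhibition of at least 40%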
Numbers stand for hits; . = inactive; ? = inconclusive; / = not tested or not shown. Only some compounds are listed: those with a hit (about 2.4% of all), similar ones and a draw of the others.

SMILES	CASP6 VEID inh	ARNT-TACC3 inh	S100A4 inh HTS	rRNA inh HTS	ERAP1 inh	PGC1a acetyl inh
COc1ccc2c(c1)CC/C(=C/c1cc(OC)c(OC)c(OC)c1)C2=O	.	.	.	-20.1	.	?
CCC(=O)N1CC(=O)N2[C@H](CO)[C@H](c3ccc(-c4cccnc4)cc3)[C@@H]2C1	.	/	.	.	.	.
NNC(=O)c1nc[nH]c1C(=O)Nc1ccccn1	.	48	.	.	.	/
COc1ccc(-c2csc(NC(=O)Cc3cc(OC)c(OC)c(OC)c3)n2)cc1OC	.	.	.	.	.	/
Clc1ccccc1CN1CCSCC1	.	.	.	.	.	47.1
O=C1CC[C@@H](CN(Cc2ccccc2)Cc2cn[nH]c2-c2cc3ccccc3o2)N1	.	.	.	-24	.	/
Nc1ccc(N=Nc2ccc(O)cc2)c(N)n1	.	.	.	-15.5	.	/
Cc1ccccc1NC1=C/C(=N\S(=O)(=O)c2ccc(C(=O)O)cc2)c2ccccc2C1=O	99	.	.	.	.	/
COc1ccc(/C=C/C(=O)OCC(=O)c2ccc3c(c2)NC(=O)CO3)cc1	.	.	.	.	/	.
O=C(Nc1ccccc1F)N1C[C@H]2[C@@H](c3ccccc31)[C@@H](CO)N2C(=O)Cc1ccccc1	.	.	.	.	.	.
CN(C[C@@H]1[C@@H](c2ccccc2)[C@H](CO)N1CC1CC1)C(=O)c1cccc(F)c1	/	.	/	.	/	.
CC1([N+](=O)[O-])COC(c2cccc3ccccc23)OC1 (stereo unspecified)	.	/	.	-22	.	.
CCC(=O)N[C@H]1CC[C@@H](CCn2cc(C3CC3)nn2)O[C@H]1CO	.	.	.	.	.	.
C=CCn1c(O)c(C=Nc2ccccc2)sc1=S	.	.	.	-22	.	.
Cc1ccc(C)c(NC(=O)C2CCCN(S(=O)(=O)c3c(C)noc3/C=C/N(C)C)C2)c1 (stereo unspecified)	.	.	122	.	.	.
O=C(C1=C[C@@H](c2ccc(C(F)(F)F)cc2)C[C@@H](OCc2ccc(CO)cc2)O1)N1CCCC1	.	/	.	/	.	.
Cc1ccc(NC(=O)c2nc[nH]c2C(=O)Nc2ccccc2F)cc1	.	/	.	.	.	/
Cc1ccc(-c2cnc3c(c2)C(=O)N([C@H](C)CO)C[C@H](C)[C@@H](CN(C)C(=O)c2cccnc2)O3)cc1	.	.	.	.	.	.
O=C(C[C@H]1C[C@H]2c3cc(NC(=O)c4cccnc4)ccc3O[C@H]2[C@@H](CO)O1)NCc1cccc(F)c1	.	.	.	.	.	.
CO[C@H]1CN(C)C(=O)c2ccc(NC(=O)c3cc(C)on3)cc2OC[C@H](C)N(C(C)=O)C[C@@H]1C	.	/	.	.	.	.
C=CCN(c1ccc(C(=O)Nc2ccc3c(c2)OCO3)cc1)S(C)(=O)=O	.	.	.	.	.	93
O=C(NCCc1ccccc1)c1cccc(S(=O)(=O)NCc2ccccc2)c1	.	.	.	.	.	.
O=C(CN1CCCC1)Nc1ccccc1Sc1ccc(Cl)cc1	.	.	.	-42.2	.	.
Cc1ccc(NC(=O)c2ccc3c(c2)OCO3)cc1S(=O)(=O)N1CCOCC1	.	.	.	-17.6	.	.
O=C(N/N=C/c1ccc(O)cc1)Nc1cccc2nsnc12	.	.	.	-31.0	.	.
C[C@@H]1CN([C@@H](C)CO)C(=O)c2cccc(NC(=O)c3nc4ccccc4s3)c2O[C@H]1CN(C)CC1CC1	.	.	.	.	.	.
Cc1ccc(C(=O)N/C(=C\c2ccc(-c3cccc([N+](=O)[O-])c3)o2)C(=O)NCCCN(C)C)cc1	.	.	.	-29	.	.
CN1CCN(C(=O)[C@@H]2[C@@H](CO)[C@@H]3Cn4c(cccc4=O)[C@@H]3N2Cc2cc(F)ccc2F)CC1	.	.	.	.	.	/
S=c1[nH]nc(-c2cc(-c3ccccc3)n[nH]2)n1/N=C/c1ccccc1	.	.	.	-15	.	.
CC(C)NC(=O)Nc1ccc2c(c1)C(=O)N([C@H](C)CO)C[C@@H](C)[C@@H](CN(C)C(=O)C1CCCCC1)OCCCC[C@@H](C)O2	/	/	/	.	/	.
